Measured values taken from ChEMBL document CHEMBL4627365, “Dithiocarbamate prodrugs activated by prostate specific antigen to target prostate cancer” (Bioorg Med Chem Lett, 2020).
Residues, ends and D or L forms follow the SMILES beside them. *: point of attachment. X1 = CCN(CC)C(=S)SCc1ccc(N*)cc1

Tests used:
[1] = molecular target: T1, Prostate-specific antigen (Homo sapiens, UniProt P07288); experiment: Prodrug activation assessed as PSA-mediated (unknown origin) Cu(diethyldithiocarbamate)2 complex formation in presence of CuSO4 by LC-MS analysis; type: ADME
T1 sequence (P07288 whole entry): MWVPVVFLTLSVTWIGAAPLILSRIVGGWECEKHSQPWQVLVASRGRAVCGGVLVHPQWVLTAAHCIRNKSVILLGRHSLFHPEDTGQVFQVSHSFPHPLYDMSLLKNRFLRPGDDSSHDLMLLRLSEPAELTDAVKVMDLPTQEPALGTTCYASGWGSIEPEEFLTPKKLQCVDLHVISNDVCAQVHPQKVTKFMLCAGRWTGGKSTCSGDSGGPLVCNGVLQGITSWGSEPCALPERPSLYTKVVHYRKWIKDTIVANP
In short: (§1)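 Prodrug was incubated with 20 μg/mL PSA enzyme and sampled from 5 min to 48 h. Samples were analysed by HPLC at 254 nm, and products were assigned by mass spectrometry (m/z).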

[2] = molecular target: T1, Prostate-specific antigen; experiment: Prodrug activation assessed as PSA-mediated (unknown origin) [4-[[(2S)-2-[[(2R)-2-amino-3-hydroxy-propanoyl]amino]-4-methyl-pentanoyl]amino]phenyl]methyl N,N-diethylcarbamodithioate metabolite formation in presence of CuSO4 by LC-MS analysis; type: ADME; in short: as §1
[3] = molecular target: T1, Prostate-specific antigen; experiment: Prodrug activation in human LNCAP cell lysates assessed as PSA-mediated peptide cleavage measured up to 4 hrs by HPLC analysis; type: subcellular, Lysate
In short: (§2)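 Prodrug incubated with LNCaP or PC3 cell lysate. Cleavage followed over time by HPLC, with caffeine as reference, for up to 48 h.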

[4] = molecular target: T1, Prostate-specific antigen; experiment: Prodrug activation assessed as PSA-mediated (unknown origin) Leu-PAB-DT metabolite formation measured up to 48 hrs by HPLC analysis; type: ADME
In short: (§3)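 Prodrug incubated with 20 μg/mL PSA enzyme; samples taken at 5 min, 1 h, 2 h, 4 h, 8 h, 24 h and 48 h. Monitored by HPLC at 254 nm as percent prodrug remaining. Cleavage product identity confirmed by mass spectrometry.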

[5] = molecular target: T2, Prostate-specific antigen (PSA) (Homo sapiens, UniProt P07288); experiment: Stability assessed as PSA-mediated (unknown origin) compound cleavage by measuring parent compound remaining after 48 hrs by HPLC analysis; type: ADME; conditions: prostate-specific antigen (PSA) enzyme, read-out: Stability; in short: as §3
T2 sequence (P07288 whole entry): T1 sequence (P07288 whole entry)

[6] = molecular target: T1, Prostate-specific antigen; experiment: Prodrug activation assessed as PSA-mediated (unknown origin) diethyldithiocarbamate formation in presence of leucine aminopeptidase by LC-MS analysis; type: ADME
[7] = Prodrug activation in human PC3 cell lysate assessed as peptide cleavage measured up to 48 hrs by HPLC analysis; type: subcellular; conditions: pc-3, 48 h; in short: as §2
[8] = molecular target: T1, Prostate-specific antigen; experiment: Prodrug activation assessed as PSA-mediated (unknown origin) Cu(diethyldithiocarbamate)2 complex formation in presence of leucine aminopeptidase and CuSO4 after 14.5 mins by LC-MS analysis; type: ADME
Prostatic carcinoma cell = experiment: Antiproliferative activity against human prostate cancer cells assessed as reduction in cell viability after 24 hrs by resazurin dye based assay; type: functional
In short: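 LNCaP (PSA-expressing) and PC3 (PSA-non-expressing) cells were co-treated with prodrug plus 1 μM CuSO4. Proliferation was read by resazurin assay at 24 h, and IC50 was derived.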

[9] = Cytotoxicity against human prostate epithelial cells assessed as reduction in cell viability after 24 hrs by resazurin dye based assay
[10] = molecular target: T1, Prostate-specific antigen; experiment: Prodrug activation assessed as PSA-mediated (unknown origin) compound cleavage measured up to 8 hrs by HPLC analysis; in short: as §3
[11] = molecular target: T1, Prostate-specific antigen; experiment: Prodrug activation assessed as PSA-mediated (unknown origin) 4-((R)-2-((R)-2-amino-3-hydroxypropanamido)-4-methylpentanamido)benzyl diethyl-carbamodithioate metabolite formation by HPLC analysis; type: ADME; in short: as §3
[12] = Prodrug activation in human PC3 cell lysate assessed as peptide cleavage measured up to 4 hrs by HPLC analysis; type: subcellular; conditions: pc-3, 4 h; in short: as §2

## CCN(CC)C(=S)SCc1ccc(NC(=O)[C@H](CC(C)C)NC(=O)[C@H](CO)NC(=O)[C@H](Cc2ccc(O)cc2)NC(=O)[C@H](Cc2ccc(O)cc2)NC(=O)[C@H](CO)NC(=O)[C@H](CO)NC(=O)[C@H](CCCNC(=N)N)NC(=O)[C@H](N)CO)cc1
[1]
  Drug metabolism: Metabolite_Notdetected
[2]
  Drug metabolism: Metabolite_Detected

## CCN(CC)C(=S)SCc1ccc(NC(=O)[C@H](CC(C)C)NC(=O)[C@H](CO)NC(=O)[C@H](Cc2ccc(O)cc2)NC(=O)[C@H](Cc2ccc(O)cc2)NC(=O)[C@H](CO)NC(=O)[C@H](CO)NC(=O)[C@@H](N)CCCNC(=N)N)cc1 (H-RSSYYSL-X1)
[3]
  Drug metabolism: 100%
[4]
  Drug metabolism: Metabolite_Detected
[5]
  remaining at 48 h: 30%
[6]
  Drug metabolism: Metabolite_Notdetected
[7]
  Drug metabolism: Metabolite_Notdetected
[8]
  Drug metabolism: Metabolite_Detected

## CCN(CC)C(=S)SCc1ccc(NC(=O)CC[C@H](N)C(=O)O)cc1
Prostatic carcinoma cell
  IC50: 0.8 µM
[9]
  IC50: 15 µM

## CCN(CC)C(=S)SCc1ccc(NC(=O)[C@H](CC(C)C)NC(=O)[C@H](CCC(N)=O)NC(=O)[C@H](CC(C)C)NC(=O)[C@H](CCCCN)NC(=O)[C@H](CO)NC(=O)[C@H](CO)NC(=O)[C@H](Cc2c[nH]cn2)NC(C)=O)cc1 (Ac-HSSKLQL-X1)
[3]
  Drug metabolism: 100%
[10]
  Drug metabolism: 100%
[11]
  Drug metabolism: Metabolite_Detected
[6]
  Drug metabolism: Metabolite_Notdetected
[12]
  Drug metabolism: > 50%
[8]
  Drug metabolism: Metabolite_Detected
